ChEMBL document CHEMBL4152188, “Design, synthesis and biological evaluation of C(4) substituted monobactams as antibacterial agents against multidrug-resistant Gram-negative bacteria” (Eur J Med Chem, 2018)
Converted amounts (≈) assume the structure as drawn.

Legend:
Assay type in all cases: functional
[1] = test system: Escherichia coli; experiment: Selectivity index, ratio of MIC for against extended-spectrum beta-lactamase producing Escherichia coli isolate 106342 to MIC for extended-spectrum beta-lactamase producing Escherichia coli isolate 106342 in presence of BPL
[2] = test system: Klebsiella pneumoniae; experiment: Antibacterial activity against KPC-2 producing Klebsiella pneumoniae isolate 209735 after 18 hrs by CLSI broth microdilution method; conditions: isolate 209735, 18 h
[3] = test system: Pseudomonas aeruginosa; experiment: Antibacterial activity against IMP-4 producing Pseudomonas aeruginosa isolate 209321 after 18 hrs in presence of BPL by CLSI broth microdilution method; conditions: isolate 209321, 18 h
How it was run: (§1)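 CLSI broth microdilution against clinical isolates (ESBL E. coli, KPC-2 MDR K. pneumoniae, IMP-4 MDR P. aeruginosa; five per species). Iron limitation: Mueller-Hinton broth supplemented with 16 mg/liter 2,2'-bipyridyl to complex iron and induce iron uptake systems. Read-out: MIC.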

[4] = test system: Klebsiella pneumoniae; experiment: Antibacterial activity against KPC-2 producing Klebsiella pneumoniae isolate 209632 after 18 hrs in presence of BPL by CLSI broth microdilution method; conditions: isolate 209632, 18 h; how it was run: as §1
[5] = test system: Pseudomonas aeruginosa; experiment: Antibacterial activity against IMP-4 producing Pseudomonas aeruginosa isolate 207272 after 18 hrs in presence of BPL by CLSI broth microdilution method; conditions: isolate 207272, 18 h; how it was run: as §1
[6] = test system: Pseudomonas aeruginosa; experiment: Selectivity index, ratio of MIC for against IMP-4 producing Pseudomonas aeruginosa isolate 209321 to MIC for against IMP-4 producing Pseudomonas aeruginosa isolate 209321 in presence of BPL
[7] = test system: Pseudomonas aeruginosa; experiment: Antibacterial activity against IMP-4 producing Pseudomonas aeruginosa isolate 207272 after 18 hrs by CLSI broth microdilution method; conditions: isolate 207272, 18 h
[8] = test system: Pseudomonas aeruginosa; experiment: Antibacterial activity against IMP-4 producing Pseudomonas aeruginosa isolate 208247 after 18 hrs by CLSI broth microdilution method; conditions: isolate 208247, 18 h
[9] = test system: Escherichia coli; experiment: Selectivity index, ratio of MIC for against extended-spectrum beta-lactamase producing Escherichia coli isolate 209285 to MIC for extended-spectrum beta-lactamase producing Escherichia coli isolate 209285 in presence of BPL
[10] = test system: Klebsiella pneumoniae; experiment: Antibacterial activity against KPC-2 producing Klebsiella pneumoniae isolate 209735 after 18 hrs in presence of BPL by CLSI broth microdilution method; conditions: isolate 209735, 18 h; how it was run: as §1
[11] = test system: Escherichia coli; experiment: Antibacterial activity against Escherichia coli isolate 210737 after 18 hrs in presence of BPL by CLSI broth microdilution method; conditions: isolate 210737, 18 h; how it was run: as §1
[12] = test system: Klebsiella pneumoniae; experiment: Antibacterial activity against KPC-2 producing Klebsiella pneumoniae isolate 212423 after 18 hrs in presence of BPL by CLSI broth microdilution method; conditions: isolate 212423, 18 h; how it was run: as §1
[13] = test system: Escherichia coli; experiment: Antibacterial activity against extended-spectrum beta-lactamase producing Escherichia coli isolate 208687 after 18 hrs by CLSI broth microdilution method; conditions: isolate 208687, 18 h
[14] = test system: Escherichia coli; experiment: Selectivity index, ratio of MIC for against Escherichia coli isolate 210737 to MIC for Escherichia coli isolate 210737 in presence of BPL
[15] = test system: Pseudomonas aeruginosa; experiment: Antibacterial activity against IMP-4 producing Pseudomonas aeruginosa isolate 209321 after 18 hrs by CLSI broth microdilution method; conditions: isolate 209321, 18 h
[16] = test system: Klebsiella pneumoniae; experiment: Antibacterial activity against KPC-2 producing Klebsiella pneumoniae isolate 212423 after 18 hrs by CLSI broth microdilution method; conditions: isolate 212423, 18 h
[17] = test system: Klebsiella pneumoniae; experiment: Antibacterial activity against KPC-2 producing Klebsiella pneumoniae isolate 209632 after 18 hrs by CLSI broth microdilution method; conditions: isolate 209632, 18 h
[18] = test system: Escherichia coli; experiment: Antibacterial activity against extended-spectrum beta-lactamase producing Escherichia coli isolate 212648 after 18 hrs in presence of BPL by CLSI broth microdilution method; conditions: isolate 212648, 18 h; how it was run: as §1
[19] = test system: Klebsiella pneumoniae; experiment: Antibacterial activity against KPC-2 producing Klebsiella pneumoniae isolate 212232 after 18 hrs by CLSI broth microdilution method; conditions: isolate 212232, 18 h
[20] = test system: Escherichia coli; experiment: Antibacterial activity against extended-spectrum beta-lactamase producing Escherichia coli isolate 106342 after 18 hrs by CLSI broth microdilution method; conditions: isolate 106342, 18 h
[21] = test system: Escherichia coli; experiment: Selectivity index, ratio of MIC for against extended-spectrum beta-lactamase producing Escherichia coli isolate 212648 to MIC for extended-spectrum beta-lactamase producing Escherichia coli isolate 212648 in presence of BPL
[22] = test system: Pseudomonas aeruginosa; experiment: Antibacterial activity against IMP-4 producing Pseudomonas aeruginosa isolate 212886 after 18 hrs by CLSI broth microdilution method; conditions: isolate 212886, 18 h
[23] = test system: Pseudomonas aeruginosa; experiment: Antibacterial activity against IMP-4 producing Pseudomonas aeruginosa isolate 212886 after 18 hrs in presence of BPL by CLSI broth microdilution method; conditions: isolate 212886, 18 h; how it was run: as §1
[24] = test system: Pseudomonas aeruginosa; experiment: Antibacterial activity against IMP-4 producing Pseudomonas aeruginosa isolate 209471 after 18 hrs in presence of BPL by CLSI broth microdilution method; conditions: isolate 209471, 18 h; how it was run: as §1
[25] = test system: Pseudomonas aeruginosa; experiment: Antibacterial activity against IMP-4 producing Pseudomonas aeruginosa isolate 208247 after 18 hrs in presence of BPL by CLSI broth microdilution method; conditions: isolate 208247, 18 h; how it was run: as §1
[26] = test system: Klebsiella pneumoniae; experiment: Antibacterial activity against KPC-2 producing Klebsiella pneumoniae isolate 212232 after 18 hrs in presence of BPL by CLSI broth microdilution method; conditions: isolate 212232, 18 h; how it was run: as §1
[27] = test system: Escherichia coli; experiment: Selectivity index, ratio of MIC for against extended-spectrum beta-lactamase producing Escherichia coli isolate 208687 to MIC for extended-spectrum beta-lactamase producing Escherichia coli isolate 208687 in presence of BPL
[28] = test system: Escherichia coli; experiment: Antibacterial activity against extended-spectrum beta-lactamase producing Escherichia coli isolate 209285 after 18 hrs by CLSI broth microdilution method; conditions: isolate 209285, 18 h
[29] = test system: Escherichia coli; experiment: Antibacterial activity against extended-spectrum beta-lactamase producing Escherichia coli isolate 212648 after 18 hrs by CLSI broth microdilution method; conditions: isolate 212648, 18 h
[30] = test system: Escherichia coli; experiment: Antibacterial activity against Escherichia coli isolate 210737 after 18 hrs by CLSI broth microdilution method; conditions: isolate 210737, 18 h
[31] = test system: Klebsiella pneumoniae; experiment: Antibacterial activity against KPC-2 producing Klebsiella pneumoniae isolate 212229 after 18 hrs by CLSI broth microdilution method; conditions: isolate 212229, 18 h
[32] = test system: Escherichia coli; experiment: Antibacterial activity against extended-spectrum beta-lactamase producing Escherichia coli isolate 209285 after 18 hrs in presence of BPL by CLSI broth microdilution method; conditions: isolate 209285, 18 h; how it was run: as §1
[33] = test system: Escherichia coli; experiment: Antibacterial activity against extended-spectrum beta-lactamase producing Escherichia coli isolate 208687 after 18 hrs in presence of BPL by CLSI broth microdilution method; conditions: isolate 208687, 18 h; how it was run: as §1
[34] = test system: Escherichia coli; experiment: Antibacterial activity against extended-spectrum beta-lactamase producing Escherichia coli isolate 106342 after 18 hrs in presence of BPL by CLSI broth microdilution method; conditions: isolate 106342, 18 h; how it was run: as §1
[35] = test system: Klebsiella pneumoniae; experiment: Antibacterial activity against KPC-2 producing Klebsiella pneumoniae isolate 212229 after 18 hrs in presence of BPL by CLSI broth microdilution method; conditions: isolate 212229, 18 h; how it was run: as §1
[36] = test system: Pseudomonas aeruginosa; experiment: Antibacterial activity against IMP-4 producing Pseudomonas aeruginosa isolate 209471 after 18 hrs by CLSI broth microdilution method; conditions: isolate 209471, 18 h

## C=CC1[C@H](NC(=O)/C(=N\OC(c2cc(=O)c(O)cn2O)C(C)C)c2csc(N)n2)C(=O)N1S(=O)(=O)O (stereo partly specified)
[1]
  Selectivity Index: 1
[2]
  MIC: > 64 µg/mL
[3]
  MIC: 64 µg/mL
[4]
  MIC: > 64 µg/mL
[5]
  MIC: > 64 µg/mL
[6]
  Selectivity Index: 1
[7]
  MIC: > 64 µg/mL
[8]
  MIC: > 64 µg/mL
[9]
  Selectivity Index: 1 - 32
[10]
  MIC: > 64 µg/mL
[11]
  MIC: > 64 µg/mL
[12]
  MIC: > 64 µg/mL
[13]
  MIC: 64 µg/mL (≈ 118 µM)
[14]
  Selectivity Index: 1 - 32
[15]
  MIC: 64 µg/mL (≈ 118 µM)
[16]
  MIC: > 64 µg/mL
[17]
  MIC: > 64 µg/mL
[18]
  MIC: > 64 µg/mL
[19]
  MIC: > 64 µg/mL
[20]
  MIC: 64 µg/mL (≈ 118 µM)
[21]
  Selectivity Index: 1 - 32
[22]
  MIC: > 64 µg/mL
[23]
  MIC: > 64 µg/mL
[24]
  MIC: > 64 µg/mL
[25]
  MIC: > 64 µg/mL
[26]
  MIC: > 64 µg/mL
[27]
  Selectivity Index: 32
[28]
  MIC: > 64 µg/mL
[29]
  MIC: > 64 µg/mL
[30]
  MIC: > 64 µg/mL
[31]
  MIC: > 64 µg/mL
[32]
  MIC: > 64 µg/mL
[33]
  MIC: 2 µg/mL
[34]
  MIC: 64 µg/mL
[35]
  MIC: > 64 µg/mL
[36]
  MIC: > 64 µg/mL
